# Key:
# PGRP4 = assay: SPR on a Biacore T200; assay type: binding; conditions: read-out: Kd (μM), values without parentheses
# How it was run: (§1)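 Association and dissociation were run on a Biacore T200 with amine-coupled protein. DAP- or Lys-muramyl pentapeptide, stored at −20 °C, was flowed in HBS-EP (10 mM HEPES, 150 mM NaCl, 3 mM EDTA, 0.005% polysorbate 20) at 30 μl/min and 25 °C. Multi-concentration curves were globally fitted to 1:1 and two-state models, and Kd came from the fit with lower χ2.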
# PGRP5 = assay: SPR on a Biacore T200; assay type: binding; conditions: read-out: Kd (μM), values without parentheses
# How it was run: as §1
# PGRP12e = assay: SPR on a Biacore T200; assay type: binding; conditions: read-out: Kd (μM), values without parentheses
# How it was run: as §1
# PGRP1 [1] = biological target: T1, PGRP1 (Manduca sexta, UniProt Q86RS6); assay: SPR on a Biacore T100; assay type: binding; conditions: read-out: Kd (μM), values in parentheses; cited from earlier work
# T1 sequence (Q86RS6 20-191): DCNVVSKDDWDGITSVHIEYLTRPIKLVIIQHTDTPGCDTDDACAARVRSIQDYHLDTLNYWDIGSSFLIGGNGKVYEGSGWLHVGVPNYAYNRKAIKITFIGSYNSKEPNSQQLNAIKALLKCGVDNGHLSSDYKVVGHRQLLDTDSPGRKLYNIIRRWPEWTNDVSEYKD
# PGRP3s [2] = assay: SPR on a Biacore T200; assay type: binding; conditions: read-out: Kd (μM), values without parentheses
# How it was run: as §1
# PGRP2 = biological target: T2, PGRP2 (Manduca sexta, UniProt D1KRK9); assay: SPR on a Biacore T100; assay type: binding; conditions: read-out: Kd (μM), values in parentheses
# T2 sequence (D1KRK9 19-196): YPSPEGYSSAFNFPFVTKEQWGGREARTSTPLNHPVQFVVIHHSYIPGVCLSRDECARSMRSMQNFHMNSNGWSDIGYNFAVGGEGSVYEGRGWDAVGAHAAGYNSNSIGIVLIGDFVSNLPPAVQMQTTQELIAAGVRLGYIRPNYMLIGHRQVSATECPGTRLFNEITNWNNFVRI
# How it was run: (§2)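 On a Biacore T100, protein was amine-coupled and DAP- or Lys-muramyl pentapeptide, freshly prepared, was flowed in HBS-EP (10 mM HEPES, 150 mM NaCl, 3 mM EDTA, 0.005% polysorbate 20) at 30 μl/min and 25 °C. Curves at several analyte concentrations were globally fitted to 1:1 and two-state models, and the fit with lower χ2 gave Kd.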
# PGRP3s [3] = assay: SPR on a Biacore T100; assay type: binding; conditions: read-out: Kd (μM), values in parentheses
# How it was run: as §2
# PGRP1 [4] = biological target: T1, PGRP1; assay: SPR on a Biacore T200; assay type: binding; conditions: read-out: Kd (μM), values without parentheses
# How it was run: as §1
# PGRP3f = assay: SPR on a Biacore T200; assay type: binding; conditions: read-out: Kd (μM), values without parentheses
# How it was run: as §1
# PGRP13f = assay: SPR on a Biacore T200; assay type: binding; conditions: read-out: Kd (μM), values without parentheses
# How it was run: as §1
# [5] = system: proPO activation in cell-free hemolymph from naïve larvae; assay: Elicitor-independent proPO activation in plasma from naïve larvae; assay type: biochemical, Manduca sexta; conditions: at 40 ng/μl protein, 60 min, room temperature, no bacterial elicitor
# How it was run: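 Naïve larval plasma (day 2, 5th instar; hemocytes removed by 5000 × g, 5 min; stored −80 °C, used within a month) was diluted ten-fold in 20 mM Tris-HCl pH 8.0, 1 mM CaCl2, 0.001% Tween-20. Plasma (5 μl) was mixed with 0–1000 ng protein (final 25 μl) and incubated 60 min. BSA served as negative control. PO was read with dopamine at A470 in kinetic mode; mean ± SD, n = 3.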
Substance,Kd (PGRP4) [µM],Kd (PGRP5) [µM],Kd (PGRP12e) [µM],Kd (PGRP1 [1]) [µM],Kd (PGRP3s [2]) [µM],Kd (PGRP2) [µM],Kd (PGRP3s [3]) [µM],Kd (PGRP1 [4]) [µM],Kd (PGRP3f) [µM],Kd (PGRP13f) [µM],PO activity [5] [U]
DAP-muramyl pentapeptide (meso-diaminopimelic acid-type peptidoglycan monomer) [DAP-MPP],4.06,2.01,2.64,0.57,1.75,0.49,0.42,2.01,4.7,1.8,–
Lys-muramyl pentapeptide (Lys-type peptidoglycan monomer) [Lys-MPP],79.8,37.8,–,45.6,23.8,> 100,64,38,29.2,8.77,–
bovine serum albumin [BSA],–,–,–,–,–,–,–,–,–,–,0.1

# — paper PMC11528686 (Insect biochemistry and molecular biology, 2022)
